Test results published in PubChem BioAssay.
The source made the active and inactive calls.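 Rule for the calls, unless noted: active = NADPH fluorescence slope more negative than the mean of all samples by about 3 SD, 99.7% confidence; inactive = the rest.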

Assays:
[1] = inhibitors of TNFa-induced NFkB p65 translocation, primary screen, imaging, HUVEC, MLSMR starter and 10KST1 sets (AID 438;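 active = inhibition above 20% together with a positive visual image hit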;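 note: compound added about 3h40 before a 20 min TNFalpha stimulation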;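 for inhibition: signal is the nuclear over cytoplasmic p65 intensity ratio per well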); details: HUVEC TNFa-induced p65 nuclear translocation; cell count: measured here: nuclei count (cytotoxicity indicator), at 2.08 µM; inhibition: at 2 µM, stronger effect = higher value, 0% TNFa-plus-vehicle, 100% no-TNFa wells
[2] = reduction of polyQ htt aggregates in cells – imaging, exon1htt(103Q)mCFP cells, high-content imaging, primary screen (AID 483;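 active = visual image review flags a hit and inhibition of aggregation exceeds 20%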;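 note: compound exposure lasted 3 days before fixation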;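 for nuclei count: percent of the per-plate median nuclei count of sample wells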); details: exon1htt(103Q)mCFP cell line, aggregate imaging, at 2 µM; inhibition of aggregation: stronger effect = higher value; nuclei count: measured here: cell count, toxicity
[3] = endothelial E-selectin expression blockers – imaging, HUVEC, immunofluorescence, MLSMR starter and 10KST1 sets, primary screen (AID 487;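 active = visually confirmed hit in the image check and inhibition above 20%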;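 for inhibition: signal is fraction of cell area covered by stained E-selectin grains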;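 for nuclei count: 100% = median nuclei count of all wells on the same plate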); details: HUVEC TNFalpha-induced E-selectin immunofluorescence imaging, at 2 µM; inhibition: stronger effect = higher value; nuclei count: measured here: cell number, toxicity
[4] = molecular target: Voltage-gated potassium channel subunit beta-2 (Rattus norvegicus) (UniProt P62483); assay: inhibitors of rat Kvbeta2 reductase activity – biochemical, NADPH fluorescence, primary screen (AID 622;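 active = fluorescence slope higher than the sample average by over 3 SD, cut at about -0.22 in these data, passing the limit was not always enough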;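 note: slope of raw intensity against log time taken from 70 to 1610 s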); details: recombinant KvBeta, 4-cyanobenzaldehyde reduction, at 10 µM, stronger effect = higher value
[5] = molecular target: Voltage-gated potassium channel subunit beta-2 (Rattus norvegicus) (UniProt P62483); assay: enhancers of rat Kvbeta2 NADPH turnover – biochemical, NADPH fluorescence, primary screen (AID 623); details: Recombinant KvBeta, NADPH fluorescence decrease slope, 10 min; at 10 µM; stronger effect = lower value;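 note: fluorescence intensity change per second fitted from 20 to 320 s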
[6] = molecular target: Muscarinic acetylcholine receptor M4 (Homo sapiens) (UniProt P08173); assay: M4-linked GIRK flux change, two-sided – cell-based, HEK293 M4/GIRK, thallium flux, BTC-AM, M4 allosteric agonist project, primary screen (AID 625;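 active = fluorescence slope after compound addition differing from the mean of all tested samples at 99.7% confidence, mostly higher but some lower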;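 note: thallium influx through GIRK channels coupled to M4 in HEK293 cells with BTC-AM dye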); details: at 10 µM, actives lie on both sides
Procedure, shortened: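 Material: M4/GIRK1/GIRK2 stable HEK293 cell line. Medium: pH 7.3 thallium assay buffer. Dosing: single compound concentration, 10 µM final. Schedule: 1 h dye loading, 2 min kinetic read. Measured by: kinetic fluorescence with BTC-AM dye. Read-out: post-addition slope, 15–24 s, of baseline-normalized fluorescence. Benchmarks: carbachol and DMSO controls.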

[7] = blockers of RIG-like receptor reporter activation – cell-based, Sendai virus stimulus, luciferase, 10K MLSCN set, TLR/RLR signaling modifier project, primary screen (AID 602276;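 active = inhibition at or above 50% at 10 µM; inactive = inhibition below 50%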;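 note: firefly luciferase from ISG56 promoter only with Renilla not read in this screen; 0% = Sendai virus plus DMSO and 100% = medium plus DMSO without virus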); details: HEK293 RL24 IRF3 luciferase reporter, at 10 µM, stronger effect = higher value
[8] = TLR3 IRF3 reporter activation blockers – cell-based, poly I:C stimulus, luciferase, 10K MLSCN set, primary screen (AID 602277;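 active = inhibition of the reporter signal at or above 50%; inactive = inhibition below 50%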); details: HEK293-TLR3 RL24 IRF3 luciferase reporter, at 10 µM, stronger effect = higher value

Chain of Muscarinic acetylcholine receptor M4 (Homo sapiens) (P08173 whole entry, looked up): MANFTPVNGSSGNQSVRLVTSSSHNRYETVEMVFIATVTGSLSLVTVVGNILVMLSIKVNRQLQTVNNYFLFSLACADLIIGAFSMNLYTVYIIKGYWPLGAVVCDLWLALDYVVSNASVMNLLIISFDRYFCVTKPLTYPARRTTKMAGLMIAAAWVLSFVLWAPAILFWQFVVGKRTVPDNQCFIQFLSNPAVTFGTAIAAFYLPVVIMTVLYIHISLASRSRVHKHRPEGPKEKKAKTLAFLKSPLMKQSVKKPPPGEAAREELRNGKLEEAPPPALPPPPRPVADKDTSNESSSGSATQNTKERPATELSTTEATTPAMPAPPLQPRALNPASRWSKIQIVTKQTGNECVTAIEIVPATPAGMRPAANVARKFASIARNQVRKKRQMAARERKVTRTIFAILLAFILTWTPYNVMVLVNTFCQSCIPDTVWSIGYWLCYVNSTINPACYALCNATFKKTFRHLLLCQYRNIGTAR
Chain of Voltage-gated potassium channel subunit beta-2 (Rattus norvegicus) (P62483 whole entry, looked up): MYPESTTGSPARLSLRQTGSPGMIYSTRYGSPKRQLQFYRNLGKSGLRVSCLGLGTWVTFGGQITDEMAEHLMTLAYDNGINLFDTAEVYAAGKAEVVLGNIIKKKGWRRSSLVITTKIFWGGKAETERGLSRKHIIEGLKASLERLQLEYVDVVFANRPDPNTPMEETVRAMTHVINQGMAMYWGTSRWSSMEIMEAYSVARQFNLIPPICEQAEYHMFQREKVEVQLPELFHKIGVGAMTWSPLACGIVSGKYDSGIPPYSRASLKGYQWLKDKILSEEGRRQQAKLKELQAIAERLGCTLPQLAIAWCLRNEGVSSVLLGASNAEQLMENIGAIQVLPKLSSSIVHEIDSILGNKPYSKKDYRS

| Compound | cell count [1] | inhibition [1] | inhibition of aggregation [2] | nuclei count [2] [%] | inhibition [3] | nuclei count [3] [%] | fluorescence slope [4] | NADPH fluorescence slope [5] | fluorescence slope [6] | inhibition [7] | inhibition [8] |
| --- | --- | --- | --- | --- | --- | --- | --- | --- | --- | --- | --- |
| N#Cc1cc2sc3nnc(-c4ccncc4)n3c2cc1C#N | 728 | 10.9% (inactive) | -17.6% (inactive) | 49.6 | 22.9% (inactive) | 77.1 | -0.529 (inactive) | 1.4e-05 (inactive) | 0.0043 (inactive) | 5.55% (inactive) | -16.8% (inactive) |
| [O-][n+]1onc2c1CCc1nnc(-c3ccccc3)cc1-2 | 320 | -0.8% (inactive) | 7.5% (inactive) | 102 | -7.3% (inactive) | 123 | -0.598 (inactive) | 2.3e-05 (inactive) | 0.00387 (inactive) | -0.775% (inactive) | -6.53% (inactive) |
| COc1ccccc1-c1nnc2sc(-c3ccc(N(C)C)cc3)nn12 | 695 | -11.2% (inactive) | -34.9% (inactive) | 1.9 | -217% (inactive) | 107 | -0.517 (inactive) | 1.2e-05 (inactive) | 0.00532 (inactive) | 37.1% (inactive) | 87.1% (active) |
| Cc1ccc(S(=O)(=O)N2CCCC2C(=O)OCc2ccco2)cc1 (configuration not stated) | 411 | -8.4% (inactive) | -7.8% (inactive) | 99 | -0.1% (inactive) | 102 | -0.499 (inactive) | -4e-05 (inactive) | 0.005 (inactive) | -9.42% (inactive) | -8.59% (inactive) |
| NC(=O)C1(N2CCCCC2)CCN(Cc2ccccc2Cl)CC1 | 438 | 0.3% (inactive) | -1% (inactive) | 98 | 3.4% (inactive) | 103 | -0.233 (inactive) | -2.8e-05 (inactive) | 0.0052 (inactive) | 12.3% (inactive) | 19.9% (inactive) |
| O=C(O)CCc1ccc(-c2cccs2)n1NC(=O)c1ccco1 | 719 | 3.6% (inactive) | -10.1% (inactive) | 107 | -93.6% (inactive) | 132 | -0.463 (inactive) | 1.5e-05 (inactive) | 0.00473 (inactive) | 20.8% (inactive) | 17.9% (inactive) |
| O=C(NCCN1CCOCC1)C1CC(=O)N(c2ccc(F)c(Cl)c2)C1 (configuration not stated) | 353 | -4.7% (inactive) | 21.8% (inactive) | 76.2 | -63.7% (inactive) | 120 | -0.554 (inactive) | -3.9e-05 (inactive) | 0.00645 (inactive) | 10.9% (inactive) | 10.3% (inactive) |
